Results taken from ChEMBL document CHEMBL4270489, “Synthesis and in vitro and in vivo antitumour activity study of 11-hydroxyl esterified bergenin/cinnamic acid hybrids” (Eur J Med Chem, 2017).
pIC50: −log10 of the molar value.

Assays:
PC-3 = experiment: Antiproliferative activity against human PC3 cells incubated for 48 to 72 hrs by MTT assay; assay type: functional, cell-based
Procedure, shortened: (§1)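 MTT assay. Cells were grown in DMEM with 10% heat-inactivated FBS at 37°C under 5% CO₂. They were seeded at 5000/well in 5% FBS DMEM for 24 h, then given compound in DMSO at 0.1, 1, 10 and 100 µmol/L for 72 h (the table footnote says 48 h). MTT was added for 4 h, formazan was dissolved in DMSO and read at 570 nm. IC₅₀ was from ≥3 independent runs; >100 μM was given if 50% inhibition was not reached.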

A549 = experiment: Antiproliferative activity against human A549 cells incubated for 48 to 72 hrs by MTT assay; assay type: functional, cell-based; procedure, shortened: as §1
SGC-7901 = experiment: Antiproliferative activity against human SGC7901 cells incubated for 48 to 72 hrs by MTT assay; assay type: functional, cell-based; procedure, shortened: as §1
MCF7 = experiment: Antiproliferative activity against human MCF7 cells incubated for 48 to 72 hrs by MTT assay; assay type: functional, cell-based; procedure, shortened: as §1
HepG2 [1] = experiment: Antiproliferative activity against human HepG2 cells incubated for 48 to 72 hrs by MTT assay; assay type: functional, cell-based; procedure, shortened: as §1
Mus musculus = experiment: Toxicity in Swiss mouse xenografted with human HepG2 cells assessed as reduction in body weight at 20 mg/kg, ip dosed every day for 14 days; assay type: organism-based; details: in vivo, 336 h
Procedure, shortened: (§2)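 Female Swiss mice (20-22 g) received 3×10⁶ HepG2 cells subcutaneously in the right flank. After 7-21 days they were randomised into groups of 6, including a saline control, and given daily intraperitoneal injections for 14 days. Body weight was recorded daily. Mice were killed on day 14, and tumour wet weight gave the % inhibition. Data are mean ± S.E.M.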

HepG2 [2] = experiment: Antitumour activity against human HepG2 cells xenografted in Swiss mouse assessed as inhibition of tumor growth at 20 mg/kg, ip dosed every day for 14 days; assay type: functional; details: 336 h, read-out: TGI; procedure, shortened: as §2

Row | Compound | pIC50 (PC-3) | pIC50 (A549) | pIC50 (SGC-7901) | pIC50 (MCF7) | pIC50 (HepG2 [1]) | Activity (Mus musculus) | inhibition in vivo at 20 mg/kg (HepG2 [2]) [%]
1 | COc1ccc(/C=C/C(=O)OC[C@H]2O[C@H]3c4c(cc(O)c(OC)c4O)C(=O)O[C@@H]3[C@@H](O)[C@@H]2O)cc1OC | < 4.00 | < 4.00 | 4.23 | < 4.00 | 4.06 |  | 
2 | COc1c(O)cc2c(c1O)[C@@H]1O[C@H](COC(=O)/C=C/c3ccc(F)cc3)[C@@H](O)[C@H](O)[C@H]1OC2=O | 4.64 | < 4.00 | < 4.00 | 4.45 | 4.77 |  | 
3 | COc1c(O)cc2c(c1O)[C@@H]1O[C@H](COC(=O)/C=C/c3ccc(C)c(C)c3)[C@@H](O)[C@H](O)[C@H]1OC2=O | < 4.00 | < 4.00 | < 4.00 | 4.23 | < 4.00 |  | 
4 | COc1c(O)cc2c(c1O)[C@@H]1O[C@H](COC(=O)/C=C/c3ccccc3)[C@@H](O)[C@H](O)[C@H]1OC2=O | 4.87 | 4.24 | 5.01 | < 4.00 | 4.73 |  | 
5 | COc1c(O)cc2c(c1O)[C@@H]1O[C@H](CO)[C@@H](O)[C@H](O)[C@H]1OC2=O [BERGENIN] | < 4.00 | 4.11 | 4.63 | < 4.00 | 4.46 |  | 
6 | O=c1[nH]cc(F)c(=O)[nH]1 [FLUOROURACIL] | 4.41 | 4.97 | 4.88 | 5.12 | 4.76 | Toxic | 52.2
7 | COc1c(O)cc2c(c1O)[C@@H]1O[C@H](COC(=O)/C=C/c3ccc(C)cc3)[C@@H](O)[C@H](O)[C@H]1OC2=O | 4.52 | 4.99 | 4.94 | 4.69 | < 4.00 |  | 
8 | COc1c(O)cc2c(c1O)[C@@H]1O[C@H](COC(=O)/C=C/c3ccc(Cl)c(Cl)c3)[C@@H](O)[C@H](O)[C@H]1OC2=O | < 4.00 | 4.20 | < 4.00 | < 4.00 | < 4.00 |  | 
